Here are results for 19 compounds from ChEMBL document CHEMBL3608263, “Identification and optimisation of 4,5-dihydrobenzo[1,2-d:3,4-d]bisthiazole and 4,5-dihydrothiazolo[4,5-h]quinazoline series of selective phosphatidylinositol-3 kinase alpha inhibitors” (Bioorg Med Chem Lett, 2015).

Values after ≈ are worked out from the molar mass of the structure shown.

Series [1] in a line: Solubility of the compound at pH 6.8 by high throughput equilibrium method. It counts as physicochemical. The following applies: buffer.
Series [2] in a line: Permeability across apical to basolateral side in human Caco2 cells. The class given is ADME, cell-based. As to conditions: Caco-2, read-out: permeability; call rule not given here.
Series [3] can be described thus: Permeability across basolateral to apical side in human Caco2 cells. It counts as ADME, cell-based. The following applies: Caco-2, read-out: permeability. For orientation: Passage across Caco-2 layers is used to estimate intestinal permeability.
Series [4] has as its system Rattus norvegicus. The experiment in a line: Dose normalized AUC in Sprague-Dawley rat at 1 mg/kg, iv. The class given is ADME, organism-based. The following applies: in vivo. In outline:
(§1)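 Female Sprague-Dawley rats, conscious, permanently cannulated, with free access to food. Dosed 1.0 mg kg-1 intravenously and 3.0 mg kg-1 orally. Blood levels sampled from 5 minutes to 48 h post dose.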

The nature of series [5]: Volume of distribution at steady state in Sprague-Dawley rat at 1 mg/kg, iv and 3 mg/kg, po. It counts as ADME, organism-based. The following applies: in vivo, read-out: Vdss. The procedure, abridged: as §1
Series [6] is described as follows: Oral bioavailability in Sprague-Dawley rat at 3 mg/kg. As to conditions: in vivo. The class given is ADME, organism-based. In outline:
as §1

For series [7], the system named is Rattus norvegicus. In words: Dose normalized AUC in Sprague-Dawley rat at 3 mg/kg, po. The class given is ADME, organism-based. As to conditions: in vivo. In outline: as §1
The nature of series [8]: Plasma concentration in athymic nude mouse xenografted with Rat1-myr-p110alpha tumor at 50 mg/kg, po measured after 16 hrs. It counts as ADME, organism-based. In outline: (§2)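 Female athymic mice bearing subcutaneous Rat1-myr-p110α xenografts were given one oral dose of 50 mg kg-1, as suspension or solution. At set time points, groups of n = 4 were sacrificed. Tumors were flash-frozen, pulverized and analysed by Western blot for Ser473 p-Akt. Compound was quantified in plasma in parallel.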

The test system of series [9] is Plasma. In words: Drug uptake in plasma of athymic nude mouse xenografted with Rat1-myr-p110alpha tumor at 50 mg/kg, po measured at 8 hrs. The class given is ADME, organism-based. As to conditions: in vivo. The procedure, abridged: as §2
Series [10] in a line: Plasma concentration in athymic nude mouse xenografted with Rat1-myr-p110alpha tumor at 50 mg/kg, po measured up to 8 hrs. It counts as ADME, organism-based. The procedure, abridged: as §2

A word on the solubility (thermodynamic): it is solubility found after equilibrating the solid with the medium. With `CC(C)(C)c1nc2c(s1)CCc1nc(NC(=O)N3CCC[C@@]3(C)C(N)=O)sc1-2`, the solubility (thermodynamic) in series [1] turned out to be 310 µM (≈ 130 µg/mL). Moreover, the Papp A→B in [2] worked out at 12.1 ×10⁻⁶ cm/s. For the same compound, in [3], the Papp B→A came out at 15.6 ×10⁻⁶ cm/s.

In turn, `CC(C)(C)c1nc2c(s1)CCc1nc(NC(=O)N3CC[C@@H]4C[C@@]43C(N)=O)sc1-2` gave a thermodynamic solubility in series [1] of 351 µM (≈ 147 µg/mL).

`Cc1nc(NC(=O)N2CCC[C@H]2C(N)=O)sc1-c1ccnc(C(C)(C)C(F)(F)F)c1` [ALPELISIB]: the Papp A→B in series [2] stood at 3.8 ×10⁻⁶ cm/s. In addition, the Papp B→A in [3] was 18.3 ×10⁻⁶ cm/s.

The bioavailability is the share of a dose that reaches the circulation, judged against a reference dose that is usually intravenous. Read a high bioavailability as good availability. Compound `CC(C)(C)c1nc2c(s1)CCc1nc(NC(=O)N3CCC[C@H]3C(N)=O)sc1-2` registered a solubility (thermodynamic) in series [1] of 65 µM (≈ 26.4 µg/mL). Besides, the AUC/dose in series [4] came to 4132 nmol·h/L; in series [7] it was 1585 nmol·h/L. For the same compound, the Vd in series [5] came to 0.4 L/kg. Also, the bioavailability in series [6] worked out at 39%.

In [1], `C[C@H]1CCN(C(=O)Nc2nc3c(s2)-c2nc(C(C)(C)C)sc2CC3)[C@@H]1C(N)=O` returned a solubility (thermodynamic) of less than 4 µM.

Regarding `C[C@@H]1CCN(C(=O)Nc2nc3c(s2)-c2nc(C(C)(C)C)ncc2CC3)[C@@H]1C(N)=O`, the thermodynamic solubility in series [1] is 71 µM (≈ 29.4 µg/mL). Moreover, the AUC/dose came to 5241 nmol·h/L in series [4] and 1874 nmol·h/L in [7]. Besides, the Vd in series [5] came to 0.5 L/kg. For the same compound, in series [2], the Papp A→B is 3.4 ×10⁻⁶ cm/s. The compound further yielded a bioavailability in [6] of 36%. The Papp B→A in series [3] was 21.7 ×10⁻⁶ cm/s.

With `CN(C)C[C@@H]1CCN(C(=O)Nc2nc3c(s2)-c2nc(C(C)(C)C)sc2CC3)[C@@H]1C(N)=O`, the AUC/dose stood at 956 nmol·h/L in [4] and 531 nmol·h/L in series [7]. Besides, the Vd in series [5] was 24 L/kg. In addition, in series [2], the Papp A→B came to 0.76 ×10⁻⁶ cm/s. In [6], this compound gave a bioavailability of 56%. Further, in series [3], the Papp B→A came to 6.87 ×10⁻⁶ cm/s.

Consider `Cc1nc(NC(=O)N2CCC[C@H]2C(N)=O)sc1-c1csc(C(C)(C)C)n1`, for which the results for the AUC/dose in [4] and in [7] were 561 nmol·h/L and 70 nmol·h/L, respectively. In addition, the Vd in series [5] amounted to 2 L/kg. For the same compound, in series [2], the Papp A→B was determined as 12.3 ×10⁻⁶ cm/s. The bioavailability in series [6] stood at 2%. For the same compound, the Papp B→A in series [3] is 15.6 ×10⁻⁶ cm/s.

For the compound `CN(C)C[C@@H]1CCN(C(=O)Nc2nc3c(s2)-c2nc(C(C)(C)C)ncc2CC3)[C@@H]1C(N)=O`, the thermodynamic solubility in series [1] came out at 276 µM (≈ 126 µg/mL).

On to `Cc1nc(NC(=O)N2CCC[C@H]2C(N)=O)sc1-c1ccnc(C(C)(C)C)n1`, for which the AUC/dose in series [4] worked out at 1128 nmol·h/L; in series [7], 199 nmol·h/L. Further, in series [5], the Vd is 1.3 L/kg. This compound also yielded a bioavailability in [6] of 18%.

The compound `CC(C)(C)c1ncc2c(n1)-c1sc(NC(=O)N3CC[C@@H]4C[C@@]43C(N)=O)nc1CC2` had a solubility (thermodynamic) in series [1] of 51 µM (≈ 21 µg/mL). For the same compound, the concentration at 16 h in series [8] was found to be 1000 nM. In addition, the AUC/dose in series [4] stood at 16472 nmol·h/L; in [7], 13599 nmol·h/L. Besides, the Vd in series [5] worked out at 0.6 L/kg. This compound also registered a bioavailability in series [6] of 83%. Also, the Drug uptake result in [9] is given as “Active”.

`NC(=O)[C@@H]1CCCN1C(=O)Nc1nc2c(s1)-c1nc(CC3CC3)sc1CC2` gave a solubility (thermodynamic) in series [1] of 55 µM (≈ 22.2 µg/mL).

In turn, `C[C@@H]1CCN(C(=O)Nc2nc3c(s2)-c2nc(C(C)(C)C(F)(F)F)sc2CC3)[C@@H]1C(N)=O` displayed a thermodynamic solubility in series [1] of 14 µM (≈ 6.63 µg/mL). Besides, the concentration at 8 h in series [10] was more than 1000 nM.

`C[C@@H]1CCN(C(=O)Nc2nc3c(s2)-c2nc(C(C)(C)C)sc2CC3)[C@@H]1C(N)=O` showed a solubility (thermodynamic) in [1] of 9 µM (≈ 3.78 µg/mL).

In turn, `C[C@@H]1CCN(C(=O)Nc2nc3c(s2)-c2nc(C(C)(C)C(F)(F)F)ncc2CC3)[C@@H]1C(N)=O` showed a thermodynamic solubility in series [1] of 9 µM (≈ 4.22 µg/mL).

Consider `CC(C)(C)c1ncc2c(n1)-c1sc(NC(=O)N3CCC[C@@]3(C)C(N)=O)nc1CC2`, for which the solubility (thermodynamic) in series [1] is 60 µM (≈ 24.9 µg/mL). Moreover, the Papp A→B in series [2] worked out at 3.4 ×10⁻⁶ cm/s. Also, the Papp B→A in [3] is 25.5 ×10⁻⁶ cm/s.

Take `CN(C)[C@@H]1C[C@@H](C(N)=O)N(C(=O)Nc2nc3c(s2)-c2nc(C(C)(C)C)ncc2CC3)C1`: in series [1], the thermodynamic solubility was determined as 500 µM (≈ 222 µg/mL).

For the compound `CC(C)(C)c1ncc2c(n1)-c1sc(NC(=O)N3CCC[C@H]3C(N)=O)nc1CC2`, the solubility (thermodynamic) in [1] amounted to 125 µM (≈ 50.1 µg/mL).

In [1], `CN(C)C[C@@]1(C(N)=O)CCCN1C(=O)Nc1nc2c(s1)-c1nc(C(C)(C)C)ncc1CC2` came in with a solubility (thermodynamic) of more than 1000 µM. Moreover, the results for the AUC/dose in series [4] and in series [7] were 1444 nmol·h/L and 1116 nmol·h/L, respectively. The Vd in [5] amounted to 3.2 L/kg. The Papp A→B in series [2] turned out to be 5.2 ×10⁻⁶ cm/s. The same compound displayed a bioavailability in series [6] of 77%. For the same compound, in series [3], the Papp B→A was 15.8 ×10⁻⁶ cm/s.
